In the library only some 1.6% were active in any assay of this set; here they are far more common.
GSTO1 inh: inhibitors of recombinant GSTO1, primary screen, counter-screen for RBBP9 inhibitor project, biochemical, fluorescence polarization; activity-based probe fluorescence polarization; 1.1% of 300,000 active; AID 1974, 2009; inhibition, % at 5.96 µM; Glutathione S-transferase omega-1 (Homo sapiens), P78417;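 active = inhibition above the campaign mean inhibition plus 3 SD, cut at about 35% in these data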;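 note: 0% = GSTO1-1 with DMSO and 100% = wells lacking GSTO1-1 enzyme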
Target sequence (P78417 whole entry, looked up): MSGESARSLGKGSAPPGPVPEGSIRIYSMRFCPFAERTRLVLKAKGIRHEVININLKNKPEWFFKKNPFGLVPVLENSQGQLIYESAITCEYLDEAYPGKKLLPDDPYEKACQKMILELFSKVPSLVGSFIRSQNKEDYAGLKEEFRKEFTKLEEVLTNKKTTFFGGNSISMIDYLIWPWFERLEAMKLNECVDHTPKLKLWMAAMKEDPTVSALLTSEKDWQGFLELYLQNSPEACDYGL
Apaf1 inhib: inhibitors of human Apaf-1 apoptosome, primary screen, biochemical, DEVD-Rh110 fluorescence, uHTS. reconstituted apoptosome caspase-3 activity. inhibition, % at 20 µM. Apoptotic protease-activating factor 1 (Homo sapiens), O14727. 0.71% of 330,000 active. AID 489030, 2010; active = inhibition of at least 40% at 20 µM;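 note: plate controls were DMSO wells for no effect and DEVD-CHO caspase inhibitor wells for full effect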
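System – cell-free apoptosome with Apaf-1, procaspase-3 and caspase-9 · Buffer or medium – pH 7.5 Hepes buffer with CHAPS, BSA, DTT · Also added – cytochrome c with DEVD-Rh110 · Times – 30 min compound preincubation, 50 min activation, room temperature · Technique – Rh110 fluorescence intensity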
TDP2 inh: human TDP2 enzyme inhibitors, primary screen, biochemical, epi absorbance, recombinant enzyme. Tyrosyl-DNA phosphodiesterase 2 (Homo sapiens), O95551. T5PNP hydrolysis, p-nitrophenol absorbance 415 nm. inhibition, % at 12.8 µM. 0.34% of 370,000 active;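 active = inhibition above the mean of all tested compounds plus 3 SD, set per campaign, cut at about 25% in these data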;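 note: 0% = DMSO with enzyme and 100% = buffer with substrate but no TDP2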
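System – recombinant human TDP2 · Amount – 120 nM TDP2 per well · Buffer or medium – Mg2+-containing Tris-HCl buffer, pH 7.5 · Reagent – T5PNP substrate, 5 mM · Dosing – 12.8 µM single point, 1% DMSO · Incubation – 2 h at 37 °C · Measured by – epi absorbance · Read-out basis – percent inhibition · Benchmarks – high control without enzyme, low control DMSO plus TDP2 · Repeats – singlicate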
SUMO HTRF inh: inhibitors of in vitro SUMOylation cascade, primary screen, biochemical, HTRF, uHTS. inhibition, % at 35 µM. AID 2006, 2009. SUMO-conjugating enzyme UBC9 (Homo sapiens), P63279. 0.36% of 290,000 active. HTRF SUMOylation assay, SAE1/SAE2 + UBC9; in the data active = inhibition above about 50%, passing the limit was not always enough
GASC-1 inh: inhibitors of GASC-1 histone demethylase, primary screen, biochemical, fluorescence, DELFIA europium; inhibition, % at 2.35 µM; GST-JMJD2C(1-420) H3K9me3 demethylation; AID 2099, 2009; Lysine-specific demethylase 4C (Homo sapiens), Q9H3R0; 0.069% of 330,000 active;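 active = more than half of a compound's replicate wells show inhibition beyond 50%, single wells judged on their own value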;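 note: signal counts dimethyl H3K9 product captured on neutravidin plate; 0% = median of DMSO wells and 100% = 0.3 times that DMSO median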
Target sequence (Q9H3R0 1-420 limits assumed): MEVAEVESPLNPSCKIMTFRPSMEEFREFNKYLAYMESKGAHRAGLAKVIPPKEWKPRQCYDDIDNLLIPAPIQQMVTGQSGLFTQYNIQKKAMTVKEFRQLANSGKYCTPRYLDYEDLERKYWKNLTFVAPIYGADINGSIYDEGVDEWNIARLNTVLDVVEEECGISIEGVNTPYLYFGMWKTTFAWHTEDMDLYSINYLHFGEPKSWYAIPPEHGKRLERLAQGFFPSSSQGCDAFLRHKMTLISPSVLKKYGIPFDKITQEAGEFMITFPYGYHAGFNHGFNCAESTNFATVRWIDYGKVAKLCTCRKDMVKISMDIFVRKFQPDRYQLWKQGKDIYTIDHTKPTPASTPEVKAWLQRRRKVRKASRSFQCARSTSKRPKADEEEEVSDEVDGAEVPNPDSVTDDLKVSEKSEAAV
PAD4 inh: human PAD4 inhibitors, primary screen, biochemical, fluorescence polarization, 1536-well format. Protein-arginine deiminase type-4 (Homo sapiens), Q9UM07. inhibition, % at 6.36 µM. recombinant PAD4, RCA probe fluorescence polarization. 0.41% of 330,000 active;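 active = percent inhibition above a cutoff equal to the mean of all tested compounds plus 3 SD, cut at about 15% in these data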;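 note: 0% = PAD4 with RCA probe and DMSO and 100% = probe without PAD4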
Apaf-1 inh conf2: Apaf-1 inhibitors, single-dose retest, confirmation, biochemical, fluorescence, DEVD-Rh110, 20 µM | shares compounds with Apaf1 inhib | reconstituted apoptosome, caspase-3 DEVD-Rh110 fluorescence | inhibition, % at 20 µM | 25% of 1,800 active | AID 504614, 2011;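 active = mean inhibition of at least 40% at 20 µM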;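 note: plate controls were DMSO wells for no effect and DEVD-CHO caspase inhibitor control wells for full effect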
Rh110 interf inh: Rh110 fluorescence interference by putative Apaf-1 inhibitors, confirmation, artefact control for Apaf-1 inhibitor project, biochemical, 20 µM. shares compounds with Apaf1 inhib. quenched caspase reaction. activation (fluorescence interference), % at 20 µM. 1,800 tested, under 10 active. AID 504615, 2011;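 active = signal rise of 40% or more at 20 µM, treated as a fluorescence artifact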
Fluor interf inh: fluorescence interference of Apaf-1 inhibitor hits, dose response, artefact control for Apaf-1 inhibitor project. shares compounds with Apaf1 inhib. fluorescence interference counterscreen, Apaf-1 assay format. IC50, µM. 460 tested, under 10 active; call rule not given here
Numbers without * were called inactive; nt = no result shown.

SMILES	GSTO1 inh	Apaf1 inhib	TDP2 inh	SUMO HTRF inh	GASC-1 inh	PAD4 inh	Apaf-1 inh conf2	Rh110 interf inh	others
COc1ccc(S[C@]2(C(=O)N3CCCC3)CC(=O)N(c3ccccc3OC)[C@@H]2c2ccc(OC)cc2)cc1	nt	nt	-3.6	nt	nt	nt	nt	nt
CC(=O)c1ccccc1Oc1cc(NN2CCCCC2)c([N+](=O)[O-])cc1[N+](=O)[O-]	2.4	3.6	-6.3	-0.7	1.7	-1.1	nt	nt
Oc1ccc(-c2c(-c3ccsc3)sc3ccccc23)cc1	-1.9	3.9	-1.3	0.0	-7.5	6.3	nt	nt
CCCCCCCCCCOC(=O)Cn1c(COc2ccc(Cl)cc2)[n+](C)c2ccccc21	6.0	84.5*	-16.9	8.2	29.7	3.6	90.4*	23.8	Fluor interf inh=>100
CCC(NC(=O)c1ccc2c(ccn2Cc2cccc(-c3ccc(C(=O)O)cc3)c2)c1)c1ccccc1 (stereo not drawn)	nt	nt	-4.3	nt	nt	nt	nt	nt
CCOC(=O)[C@@]12CCC3=C1N(CCC3)C(=O)[C@H](CC(=O)NCCCOC)C2	nt	nt	-9.3	nt	nt	nt	nt	nt
Fc1ccc(-[n+]2nc(Nc3ccccc3)sc2-c2c3ccccc3cc3ccccc23)cc1	-2.9	42.5*	-0.8	-7.6	-2.3	0.5	14.7	4.4
CS(=O)(=O)N[C@@H]1C[C@@H]2O[C@H](CO)CC[C@@H]2O[C@@H]1CCc1ccc(-c2ccccc2F)cc1	nt	nt	5.2	nt	nt	nt	nt	nt
CN[C@H]1CC[C@@H](c2ccc(Cl)c(Cl)c2)c2ccccc21	2.1	54.0*	-5.9	-14.3	-13.3	-0.1	5.1	-3.2
COc1cccc(OC)c1NC(=O)OCCN1CCCC12CCC(c1ccccc1)CC2 (stereo not drawn)	nt	nt	1.8	nt	nt	nt	nt	nt
COC(=O)C1=C(C)N(Cc2ccccc2)C(=NCCc2cccnc2)N[C@H]1c1ccc(Br)cc1	nt	51.3*	nt	nt	-12.5	1.5	10.8	0.5
CN(C)C(=O)c1ccc(NC(=O)COc2cccc(Oc3ccccc3)c2)cc1	1.3	61.1*	-3.7	7.1	0.5	-0.7	34.5	4.7
CCc1nnc(NC(=O)c2ccc(S(=O)(=O)N3CCCCC3)cc2)s1	-2.6	54.7*	6.4	-0.1	-4.7	2.7	15.9	2.3
COc1cc2sc3ccc(-c4ccc(N(C)C)nc4)cc3c(=O)c2cc1OC	20.2	43.9*	3.5	nt	11.1	11.3	36.7	5.3
Cc1[nH]n(-c2cccc3ccccc23)c(=O)c1/C=N/NC(=O)c1cccc([N+](=O)[O-])c1	-9.1	16.4	-9.5	-5.5	15.0	-2.2	nt	nt
CN1c2ccccc2N(C)C1(C)c1cccc2ccccc12	26.5	19.3	-19.9	32.8	4.2	-1.4	nt	nt
C[C@H]1C2CC(OC(=O)NCc3ccccc3)C(C2)[C@H]2CCCCN21 (stereo partly drawn)	nt	nt	-7.1	nt	nt	nt	nt	nt
NC(N)=N/N=C/c1ccc(OCc2ccccc2)c(OCc2ccccc2)c1	-4.9	60.7*	-13.0	-5.7	9.2	-11.1	41.9*	15.3	Fluor interf inh=>100
CCSc1ccc2c(c1)N(CCCN1CCN(C)CC1)c1ccccc1S2	3.4	56.8*	1.5	nt	nt	4.0	18.1	-1.0
O=S1(=O)CC2c3ccccc3CN2CN1Cc1ccccc1 (stereo not drawn)	nt	nt	6.9	nt	nt	nt	nt	nt
CN1c2cccc3cccc(c23)N(C)C1(C)C	26.1	45.5*	13.0	19.6	9.2	-10.9	13.5	-3.7
CCN(c1ccccc1)S(=O)(=O)c1cc(NC(=O)C2CC2)ccc1Cl	nt	1.4	-1.5	nt	-3.4	-6.0	nt	nt
COc1ccc2cc1Oc1ccc(cc1)C[C@H]1c3c(cc4c(c3Oc3cc5c(cc3OC)CCN(C)[C@@H]5C2)OCO4)CCN1C	6.5	49.2*	-0.2	9.2	-19.7	-4.4	18.2	-6.0
Nc1ccc2nc(-c3cccc(-c4nc5ccc(N)cc5[nH]4)n3)[nH]c2c1	-1.8	40.2*	17.1	-5.1	-2.9	-16.5	15.6	20.6
Cc1ccc(OCCCCN2CCCCC2)cc1	nt	-3.1	-11.0	4.5	1.1	nt	nt	nt
SMILES	GSTO1 inh	Apaf1 inhib	TDP2 inh	SUMO HTRF inh	GASC-1 inh	PAD4 inh	Apaf-1 inh conf2	Rh110 interf inh	others
COc1ccc2c(c1)Cc1sc(NC(=O)c3cccnc3)nc1-2	0.8	88.6*	-8.3	89.8*	5.4	-8.4	30.3	3.7
O=C1CC(O)(C(F)(F)F)Oc2c1ccc1ccccc21 (stereo not drawn)	32.2	-0.4	6.0	6.2	-13.2	-0.3	nt	nt
CC[C@@H](C)[C@@H]1CN([C@@H](CN2CCC[C@H]2CN2C(N)=NC[C@H]2C(C)C)C(C)C)C(=N)N1CCCC1CCCC1	nt	40.5*	-2.2	nt	-2.0	3.0	0.4	-9.3
O=C(CN1C(=O)S/C(=C\c2ccccc2)C1=O)NNC(=O)c1ccccc1O	3.2	1.9	1.3	nt	-3.6	-1.1	nt	nt
Cc1c(/C=N\NC(=O)C2COc3ccccc3O2)c2ccccc2n1C (stereo not drawn)	2.7	nt	3.9	-22.4	-8.5	-2.4	nt	nt
O=C(Nc1ccc2cn[nH]c2c1)c1c(Cl)cccc1Cl	19.5	9.0	-5.5	7.2	11.7	0.1	nt	nt
CCCCCCCCCCOC(=O)Cn1c(COc2ccc(OC)cc2)[n+](C)c2ccccc21	5.8	72.4*	nt	17.3	-14.4	-1.9	68.2*	17.4	Fluor interf inh=>100
COc1ccc(OC)c(CN2C(=O)CCCCC2(C)c2nnnn2C2CCCC2)c1 (stereo not drawn)	nt	nt	9.2	nt	nt	nt	nt	nt
O=C(O)c1cccc(CN2C(=O)c3ccccc3C2=O)c1	-0.4	2.8	-15.5	11.3	-13.0	-2.2	nt	nt
Clc1ccc(C2=Nn3c(nnc3-c3n[nH]c4c3CCC4)SC2)cc1Cl	-9.9	42.9*	6.7	4.2	-6.5	-4.4	34.1	3.7
COc1ccccc1CNC(=O)CN1C(=O)NC(c2ccccc2)(c2ccc(C)c(C)c2)C1=O (stereo not drawn)	nt	65.9*	-12.6	nt	nt	nt	15.2	-1.8
Cc1sc2ncnc(N3CCC(C(=O)N(C)CC(=O)Nc4ccccc4Cl)CC3)c2c1C	0.3	59.9*	-13.1	9.9	-11.3	-5.5	35.2	0.9
CCOC(=O)c1cc(-c2ccc(/C=C3/C(=O)N(c4ccc(C(=O)O)cc4)N=C3C)o2)ccc1Cl	-0.1	50.0*	-3.7	50.0	4.2	-1.9	29.8	7.4

Source: PubChem BioAssay
